High-throughput results deposited in PubChem by Sanford-Burnham Center for Chemical Genomics.
SKN-1 inh: blocks SKN-1 activity in C. elegans; 360,000 tested, 0.49% active; C. elegans VP596 Pgst-4::GFP/RFP ratio, acrylamide-induced, 24 h; AID 624304; inhibition, % at 21.8 µM;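 active = interference check ratio from 0.5 to 1.5 plus GFP to RFP signal ratio inhibition reaching or exceeding a fixed threshold, cut at about 30% in these data, passing the limit was not always enough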
PABP1 MLLE inh: inhibitors of microRNA-mediated deadenylation, human PABP1 MLLE binding; AID 588489; 360,000 tested, 0.36% active; inhibition, % at 20 µM; GST-MLLE / FITC-PAM2 fluorescence polarization; in the data active = inhibition above about 35%, passing the limit was not always enough;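 also: plate controls were DMSO wells with GST-MLLE for no effect and wells lacking GST-MLLE protein for full effect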
PABP polyA inh: blocks human PABP binding to poly(A) RNA; P11940; fluorescence polarization; inhibition, % at 35 µM; 290,000 tested, 1% active; AID 2014;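 also: calls also rest on retests at 20 µM and on dose response follow-up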
eIF4H FP inh: inhibitors of RNA binding by human eIF4H; eIF4H fluorescence polarization binding assay; inhibition, % at 35 µM; AID 2012; Q15056; 290,000 tested, 0.94% active;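 also: calls also rest on retests at 20 µM and on dose response follow-up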
MT1-MMP act inh: blocks activation of human MT1-MMP. P50281. HT1080 RFP-PRO-GFP cells, GFP/RFP ratio fluorescence, overnight; percent of plate control window, DMSO zero. GFP/RFP ratio change, % at 20 µM. 360,000 tested, 0.061% active. AID 651647;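 active = GFP/RFP ratio change of at least 30% with cell ATP level not reduced by more than half and red fluorescence within 50% of control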
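Material: RFP-PRO-GFP reporter HT1080 cells. Dosing: single-point 20 µM compound, 1% DMSO. Controls: DMSO and RFP-L50D-GFP cell wells. Timing: cells overnight before dosing, compound overnight, 37 °C, 5% CO2. Measure: GFP/RFP fluorescence ratio.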
The depositor's hits bear a star; i = inactive; ? = inconclusive; . = not tested or not shown; + = active, no number. Only some compounds are listed: those with a hit (about 1.7% of all), similar ones and a draw of the others. Unless noted, no rule for the calls is given here.

SMILES	SKN-1 inh	PABP1 MLLE inh	PABP polyA inh	eIF4H FP inh	MT1-MMP act inh
S=P(Nn1cnnc1)(c1ccc(Br)cc1)c1ccc(Br)cc1	13.0	-87.5	2.6	1.1	1.5
COc1ccc(CN2CCN(c3ccccc3F)CC2)cc1O	46.4*	-48.6	0.5	10.8	-2.3
CCOP(=O)(Cc1cc(C(C)=O)c(C)o1)OCC	-1.1	40.1*	9.0	46.6	-7.2
O=C1NC(=O)N(Cc2ccccc2)C(=O)/C1=C\c1ccco1	-2.8	-56.9	5.8	?	-11.7
CNC(=O)Oc1cccc(-c2cn3cc(OC(=O)NC)ccc3n2)c1	49.6*	20.5	3.1	?	.
CSc1nc(N)c(N=Nc2ccc([As](=O)(O)O)cc2)c(=O)[nH]1	2.8	22.7	16.5	24.9	1.9
O=c1cc(C(F)(F)F)c2cc3c4c(c2o1)CCCN4CCC3	-18.6	i	125.4*	?	-193.2
CCCCN1C(=O)/C(=C/C=C/c2ccco2)C(=O)NC1=S	16.3	-92.1	14.5*	71.5*	-14.8
COC(=O)C1=C(c2ccccc2OCc2ccccc2)C[C@@H]2CC[C@H]1N2C(=O)NCc1ccc(Br)cc1	7.8	-4.7	.	.	-7.5
CCOC(=O)COc1ccc(/C=C2\C(=O)NC(=S)N(c3ccc(OC)cc3)C2=O)cc1OC	-9.0	39.3*	-10.2	-5.6	-1.7
CNC(=O)Oc1ccc(-c2cn3cc(Cl)ccc3n2)cc1	17.4	-9.3	13.9	-2.2	3.2
CC(=O)Nc1ccc(CC(=O)N2CCN(Cc3ccccc3)CC2)cc1	8.7	2.3	60.3*	81.7*	-3.9
C=CCn1c(C)c(C=C2C(=O)NC(=O)NC2=O)c2ccccc21	39.6*	3.6	12.8	78.3	2.1
CCCC(=O)c1cc(CP(=O)(OCC)OCC)oc1C	-3.3	16.1	6.1	13.3	-0.3
S=P(NCCNP(=S)(N1CC1)N1CC1)(N1CC1)N1CC1	1.2	26.4	.	.	-7.7
COc1ccc(CN2C(=O)NC(=O)/C(=C/c3ccc(OC)c(OC)c3OC)C2=O)cc1	1.2	-0.5	48.1	68.6*	-1.6
C1=C(c2c[nH]c3ccccc23)CCNC1	.	.	82.5*	95.0*	.
CN1C(CC(O)c2ccccc2)CCCC1CC(O)c1ccccc1 (stereo unspecified)	3.0	-6.6	.	.	0.4
O=C1NC(=O)N(Cc2ccc(F)cc2)C(=O)/C1=C\C=C\c1ccco1	-1.5	-70.1	?	?	-56.6
Cn1c[n+](C)cc1C(O)c1ccccc1 (stereo unspecified)	-13.5	-140.2	64.8*	7.3	1.7
O=c1[nH]c(=S)[nH]c(O)c1N=Nc1ccc2c(c1)OCO2	20.1	-34.2	-3.6	53.1*	1.3
CCCCN1C(=O)/C(=C\c2ccco2)C(=O)N(CCc2ccccc2)C1=O	-4.6	-36.2	59.7*	?	-14.4
O=C1CNC(c2ccccc2Cl)c2cc(Br)ccc2N1 (stereo unspecified)	6.4	12.2	-8.4	3.4	-0.8
CN1C(=O)NC(=O)/C(=C/c2ccc([N+](=O)[O-])s2)C1=O	11.1	22.5	37.5*	63.7*	-1.9
Cc1ccc2c(c1)C1CN(C)CCC1N2C(=O)/C(C#N)=C/c1ccc2c(c1)OCO2 (stereo unspecified)	4.0	-6.8	6.0	8.0	-5.6
SMILES	SKN-1 inh	PABP1 MLLE inh	PABP polyA inh	eIF4H FP inh	MT1-MMP act inh
Cc1ccc(-n2c(O)c(C=Nc3ccc(S(=O)(=O)N(C)C)cc3)c(=O)[nH]c2=O)cc1	33.8*	-3.2	125.4*	?	-206.7
COc1ccc(CN2C(=O)NC(=O)/C(=C/c3cc(OC)c(OC)c(OC)c3)C2=O)cc1	-3.9	19.0	44.3*	?	-4.0
C=Cn1ccnc1P(=S)(c1ccccc1)c1nccn1C=C	5.2	0.4	90.9	+	3.1
COC(=O)COc1ccc(/C=C2\C(=O)NC(=S)N(c3ccc(C)cc3)C2=O)cc1OC	17.3	17.5	-14.1	-9.3	-6.7
Cc1cc2c(C(F)(F)F)cc(=O)oc2c2c1NCCC2	-6.4	40.7	?	?	-266.5
O=C(Cc1ccccc1)N1CCN(Cc2ccc(Cl)cc2)CC1	-14.9	-6.2	.	.	5.5
CC1C=CCCC12C(=O)NC(=O)NC2=O (stereo unspecified)	17.3	1.3	.	.	0.5
CO[C@H]1[C@@H](OC)CC(OC2OC(CO)C(O)C(O)C2O)/C(=C\C#N)[C@@H]1O (stereo partly specified)	10.3	-9.9	8.4	1.9	-1.2
O=[N+]([O-])c1ccc(N2CCCC(C(F)(F)F)C2)c2ccncc12 (stereo unspecified)	2.5	-5.2	-4.1	0.7	-6.3
